Screens (PubChem BioAssay)
Cneo AK release: Cryptococcus neoformans lysis via adenylate kinase release. C. neoformans lysis, adenylate kinase release luminescence, 4 h; normalised: neutral wells 0, clomiphene wells 100. lysis activity, % at 15 µM. AID 651654. 0.2% of 360,000 active;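 active = mean lysis activity across replicates of at least 80%, whatever share of replicates individually reach that level; inactive = mean lysis activity below 80%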
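Material: C. neoformans cells | Amount: Yeast cell density of 5 × 10^6 cells/mL | Medium: Fresh YPD growth medium | Dosing: Single dose | Times: Static 4 h at 37 °C with compound, 1 h detection | Detection: AK luminescence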
HIV Env fusion: inhibitors of HIV Env-mediated cell fusion | HeLa-JRFL Env/CEM21 cell fusion, luciferase | inhibition, % at 12.3 µM | 1.1% of 360,000 active | AID 651610;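 active = mean replicate inhibition score of at least 50 and every replicate individually at or above 50; inconclusive = only one of the two criteria met; inactive = mean below 50 and not all replicates reaching 50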
esBAF inh: blocks esBAF chromatin remodeling in mouse ES cells; Bmi1-luciferase knock-in reporter, 24 h; 100% = twice the neutral-well signal; reporter increase, % at 12.5 µM; 2% of 350,000 active; in the data active = activation above about 40%; inconclusive = no clear call, values can overlap the other calls;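 also: a rise in the Bmi1 reporter signal indicates esBAF inhibition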
MITF act: increases MITF-driven TRPM1 promoter luciferase signal | SK-MEL-5 TRPM1-promoter luciferase, 24 h; % of positive control, neutral wells = 0 | activation, % at 12.5 µM | 0.75% of 300,000 active | AID 588334;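 active = mean activation of at least 80% with every replicate also reaching 80%; inconclusive = mean reaches 80% but some replicate falls short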
ERAP1 inh: inhibitors of human ERAP1 aminopeptidase; recombinant ERAP1, Leu-AMC fluorescence, 60 min; inhibition, % at 10.7 µM; 0.15% of 340,000 active;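 active = mean replicate inhibition of at least 30%, or all replicates individually reaching that 30% level; inactive = mean below 30% and not every replicate reaching it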
Target sequence (Q9NZ08 whole entry, looked up): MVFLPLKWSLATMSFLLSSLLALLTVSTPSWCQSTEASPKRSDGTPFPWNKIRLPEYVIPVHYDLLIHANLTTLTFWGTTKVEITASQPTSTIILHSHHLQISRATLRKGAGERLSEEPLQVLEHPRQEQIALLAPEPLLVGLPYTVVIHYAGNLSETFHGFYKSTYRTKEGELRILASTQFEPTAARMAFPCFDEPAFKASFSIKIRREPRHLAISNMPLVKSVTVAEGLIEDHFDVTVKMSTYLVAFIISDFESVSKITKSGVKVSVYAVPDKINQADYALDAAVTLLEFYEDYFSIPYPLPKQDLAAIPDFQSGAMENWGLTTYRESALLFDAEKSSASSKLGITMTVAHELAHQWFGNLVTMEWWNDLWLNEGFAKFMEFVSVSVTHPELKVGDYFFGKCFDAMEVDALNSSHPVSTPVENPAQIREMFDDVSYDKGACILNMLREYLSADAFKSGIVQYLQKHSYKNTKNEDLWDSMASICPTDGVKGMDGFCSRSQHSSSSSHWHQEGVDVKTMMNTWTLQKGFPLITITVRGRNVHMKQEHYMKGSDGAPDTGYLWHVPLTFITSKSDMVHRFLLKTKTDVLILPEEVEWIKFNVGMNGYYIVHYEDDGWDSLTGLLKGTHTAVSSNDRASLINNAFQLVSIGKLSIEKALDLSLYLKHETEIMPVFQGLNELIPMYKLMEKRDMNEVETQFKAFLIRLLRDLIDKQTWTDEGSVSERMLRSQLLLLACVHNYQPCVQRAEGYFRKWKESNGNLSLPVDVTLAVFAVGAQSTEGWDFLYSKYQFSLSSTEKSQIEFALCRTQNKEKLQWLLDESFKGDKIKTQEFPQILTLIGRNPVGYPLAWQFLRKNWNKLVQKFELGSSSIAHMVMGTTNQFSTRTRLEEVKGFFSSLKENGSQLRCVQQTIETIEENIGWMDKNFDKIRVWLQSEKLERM
Wnt bcat act: Wnt/beta-catenin pathway activation; Wnt/beta-catenin reporter cell assay, activator, plate reader; 1.2% of 300,000 active; AID 743398; activation, % at 9.35 µM; in the data active = activation above about 30%, passing the limit was not always enough; inconclusive = no clear call, values can overlap the other calls
Numbers stand for hits; . = inactive; ? = inconclusive; / = not tested or not shown; [ ] = another dose, or the depositor's remark. Compounds with a hit are over-represented: about 3.5% of the library has one in this group of screens.

SMILES	Cneo AK release	HIV Env fusion	esBAF inh	MITF act	ERAP1 inh	Wnt bcat act
Cc1ccc(NC(=O)COc2ccccc2C=O)cc1Cl	/	.	46.8	.	.	.
O=C(c1ccccn1)N1C[C@H]2[C@@H](c3ccccc31)[C@H](CO)N2C(=O)C1CCCCC1	.	/	.	/	.	/
C#CC(=O)N(c1ccc(OC)cc1OC)C(C(=O)NC1CCCC1)c1cccs1 (stereo unspecified)	/	109	.	.	.	.
O=C(Nc1cccc(Cl)c1)Nc1cccc(Cl)c1	.	52	.	.	/	.
COc1ccc(C(=O)c2sc(Nc3ccccc3)nc2N)cc1	.	.	.	/	.	.
CO[C@H]1CC[C@@H]2CCN(C)C(=O)[C@H](C)[C@@H](OC)CN(C)C(=O)c3cccc(C#N)c3OC[C@@H]1O2	.	.	.	/	.	/
CC(C)NC(=O)N(C)C[C@H]1Oc2ccc(NS(=O)(=O)c3ccccc3)cc2CC(=O)N([C@@H](C)CO)C[C@@H]1C	/	.	.	/	/	/
CNC[C@@H]1Oc2cc(C#Cc3ccccn3)ccc2S(=O)(=O)N([C@H](C)CO)C[C@H]1C	.	.	.	/	.	/
C=CCn1c(C)cc(C(=O)COC(=O)c2cncc(Br)c2)c1C	.	/	.	93	.	.
CCCCc1cc(=O)oc2c(CN3CCCC3)c(O)c(Cl)cc12	.	.	.	.	/	/
COC(=O)c1ccc(N2OC3(C)C=CC2CC3)cc1 (stereo unspecified)	.	.	63.4	.	.	.
O=C(NN/C(=N/S(=O)(=O)c1ccc(Cl)cc1)c1ccccc1)c1cccc(Cl)c1	.	.	.	.	.	33
O=C(NCc1ccccn1)Nc1cccc(Cl)c1	.	/	.	136.0	.	38.0
CCOc1ccc(N/C=C/C(=O)c2ccc3ccccc3c2)c([N+](=O)[O-])c1	.	/	50	.	/	.
C[n+]1ccccc1/C=C/c1ccc(F)c(F)c1	.	.	.	/	.	.
O=C(C[C@@H]1CC[C@H](NC(=O)Nc2ccc3c(c2)OCO3)[C@H](CO)O1)NCc1ccc(F)cc1	.	.	.	/	.	/
CCCCN(C(=O)c1c(CC)noc1C)c1c(N)n(CC(C)C)c(=O)[nH]c1=O	.	/	.	.	.	.
COCCNC(=O)c1ccc(-c2cn[nH]c2)c2ccoc12	.	.	.	/	.	.
Cc1cc(C)cc(N(C(=O)Cc2cccs2)C(C(=O)NC2CCCCC2)c2ccccn2)c1 (stereo unspecified)	.	119	/	.	/	/
O=C(CCc1nnc(C2CCCCC2)o1)N1CCN(C2CCCCC2)CC1	/	.	/	.	.	.
COc1ccc(S(=O)(=O)Nc2ccc3c(c2)C(=O)N([C@H](C)CO)C[C@H](C)[C@H](CN(C)Cc2ccc(C(F)(F)F)cc2)OCCCC[C@H](C)O3)cc1	.	.	.	/	.	/
COc1ccc(S(=O)(=O)Nc2ccc3c(c2)CC(=O)N([C@@H](C)CO)C[C@H](C)[C@H](CN(C)C(=O)Nc2c(C)noc2C)O3)cc1	.	.	.	/	.	/
CCOc1ccccc1/C=N/Nc1ccccc1[N+](=O)[O-]	.	.	54	.	/	/
COc1ccc(-c2cc(C(F)(F)F)nc(S(=O)(=O)CCCC(=O)Nc3cc(C)on3)n2)cc1OC	/	.	/	.	36.6	.
COc1ccc(C2=Nc3ccccc3N(C(=O)Cc3cc(OC)cc(OC)c3)C2C(=O)NC(C)(C)C)cc1 (stereo unspecified)	/	55	/	/	.	.
SMILES	Cneo AK release	HIV Env fusion	esBAF inh	MITF act	ERAP1 inh	Wnt bcat act
COc1ccc2c(COC(=O)c3n[nH]c4ccccc34)cc(=O)oc2c1	.	/	46	/	/	.
CCNC(=O)C[C@H]1CC[C@@H]2[C@H](COC[C@H](O)CN2C(=O)Nc2ccc3c(c2)OCO3)O1	.	/	45	/	.	/
COCC(=O)Nc1ccc2c(c1)C(=O)N(C)C[C@@H](OC)[C@H](C)CN(C(=O)Cc1ccccn1)[C@@H](C)CO2	.	/	.	/	.	/
CCN1[C@@H]2c3ccc(-c4ccc(F)cc4)c(=O)n3C[C@H]1[C@H](CO)[C@H]2C(=O)Nc1nccs1	.	/	.	/	.	/
CCCNC(=O)C[C@@H]1CC[C@@H]2[C@H](COC[C@@H](O)CN2C(=O)Nc2ccc3c(c2)OCO3)O1	.	/	.	/	.	/
COC(=O)c1ccc2c(c1)C(=O)/C(=C/c1ccc(C)cc1)O2	.	.	67	.	/	.
CCCn1cnc2c(SCCc3ccccc3)nc(N)nc21	.	.	61.3	.	.	.
COc1ccc(NC(=O)Nc2ccc3c(c2)CC(=O)N([C@@H](C)CO)C[C@@H](C)[C@H](CN(C)C(=O)Nc2ccc(F)cc2)O3)cc1	.	/	.	/	.	/
COc1ccccc1-c1ccc(NC2CCCC2)nn1	.	/	63.4	.	/	/
Cc1cc(C)c2c(CN3CCC(C)CC3)cc(=O)oc2c1	.	.	.	.	.	.
O=C(C[C@@H]1C[C@H]2c3cc(NC(=O)NC4CCCCC4)ccc3O[C@H]2[C@H](CO)O1)NCC(F)(F)F	.	.	.	/	.	/
CC(C)(C)c1ccc(C(=O)NCc2ccccc2)cc1	/	.	/	88.4	.	.
O=C(C[C@H]1C[C@@H]2c3cc(NS(=O)(=O)c4ccccc4)ccc3O[C@@H]2[C@@H](CO)O1)N1CCCCC1	.	/	.	/	.	/
COc1cccc(/C=N/NC(=O)CC2C(=O)NN=C2C)c1O (stereo unspecified)	.	70	.	.	/	/
C[C@@H]1CN([C@@H](C)CO)S(=O)(=O)c2ccc(-c3ccncc3)cc2O[C@H]1CN(C)C(=O)C1CCC1	/	.	/	/	/	/
CCCn1cnc2c(sc3nc4c(cc32)CSC(C)(C)C4)c1=O	.	/	70	.	/	/
Nc1nc2ccccc2n1/N=C/c1ccc(-c2ccccc2)o1	.	.	?	/	/	53
C[C@@H]1CN([C@H](C)CO)C(=O)Cc2cc(NC(=O)C3CC3)ccc2O[C@H]1CN(C)Cc1ccccc1	.	.	.	/	.	/
COc1ccc(S(=O)(=O)Nc2ccc3c(c2)C(=O)N([C@H](C)CO)C[C@@H](C)[C@@H](CN(C)Cc2ccc(C(F)(F)F)cc2)OCCCC[C@H](C)O3)cc1	.	73.9[16.7 µM]	.	/	.	/
N/C(=N\N=C\c1ccc(O)c(O)c1)c1nonc1N	/	.	65	.	.	.
CC(/C=N/Nc1nc2ccccc2[nH]1)=C\c1ccccc1	/	.	/	.	.	53
C[C@@H]1CCCCO[C@H](CN(C)C(=O)c2ccccc2)[C@@H](C)CN([C@H](C)CO)C(=O)c2cc(NC(=O)Nc3ccc(C(F)(F)F)cc3)ccc2O1	.	.	.	/	.	/
c1ccc2c(c1)OCC(c1csc3ncnc(N4CCOCC4)c13)O2 (stereo unspecified)	/	70	/	.	/	.
CO[C@@H]1CN(C)C(=O)c2cc(NC(=O)Nc3c(C)noc3C)ccc2OC[C@@H](C)N(C(=O)Nc2cccc(Cl)c2)C[C@H]1C	.	/	.	/	.	/
CCOC(=O)CNC(=O)c1sc(NC(=O)c2ccccc2F)nc1C	.	/	57	.	.	.
CC(=O)Nc1ccc(S(=O)(=O)N2CCC(C(=O)c3ccc(Cl)cc3)CC2)cc1	.	56	.	.	.	.
Cn1cccc1C(=O)Nc1ccc(N2CCOCC2)cc1	.	/	.	.	.	38.5
COc1ccc(NC(=O)CSCc2ccccc2C)cc1	.	.	67	.	/	/
CCOC(=O)Cc1c(C)nc2c(-c3ccc(OC)cc3)c(C)nn2c1C	.	64	.	.	/	/
